According to ChEMBL document CHEMBL1145482, “Acquired echinocandin resistance in a Candida krusei isolate due to modification of glucan synthase” (Antimicrob Agents Chemother, 2007):
Values after ≈ are worked out from the molar mass of the structure shown. *1 amine or outer side, *2 acyl side, *3 side chain or, on linkers, in order; H or OH if unused. Where a SMILES comes first, the peptide text is derived from it. Bridges are numbered along the chain shown (N, C = ends). [ ]: non-standard residue; d: D form. The star is where a group is joined. hTyr(3S-OH,4S-OH,3'-OSO3H) = N[C@H](C(=O)O)[C@H](O)[C@@H](O)c1ccc(O)c(OS(=O)(=O)O)c1; pTerphenylCO(4''-OnC5H11) = CCCCCOc1ccc(-c2ccc(-c3ccc(C(=O)*)cc3)cc2)cc1; Orn(4R-OH,5R-OH) = O=C([C@H](C[C@@H](O)[C@@H](O)N[*:3])N[*:1])[*:2]; hTyr(3S-OH,4S-OH) = N[C@H](C(=O)O)[C@H](O)[C@@H](O)c1ccc(O)cc1; Pro(3S-OH,4S-Me) = C[C@H]1CN[C@H](C(=O)O)[C@H]1O; X1 = CCCCCOc1ccc(-c2cc(-c3ccc(C(=O)*)cc3)no2)cc1; Gln(3R-OH) = NC(=O)C[C@@H](O)[C@H](N)C(=O)O; Hyp = O=C(O)[C@@H]1C[C@@H](O)CN1

Assays:
Pichia kudriavzevii [1] = assay: Ratio of MIC of FKS1 T2080K mutation containing Candida krusei 100 isolate to MIC of Candida krusei 98 isolate from acute myelogenous leukemia patient by broth microdilution method; assay type: functional
Pichia kudriavzevii [2] = assay: Antifungal activity against Candida krusei 98 isolate from acute myelogenous leukemia patient by broth microdilution method; assay type: functional
Pichia kudriavzevii [3] = assay: Antifungal activity against FKS1 T2080K mutation containing Candida krusei 100 isolate from acute myelogenous leukemia patient by broth microdilution method; assay type: functional
[4] = molecular target: 1,3-beta-D-glucan synthase subunit (Pichia kudriavzevii, UniProt Q4U2W2, F655C); assay: Inhibition of FKS1 T2080K mutant from Candida krusei 100 isolate
Chain of 1,3-beta-D-glucan synthase subunit (Pichia kudriavzevii, UniProt Q4U2W2, F655C) (Q4U2W2 entry or part of it F655C): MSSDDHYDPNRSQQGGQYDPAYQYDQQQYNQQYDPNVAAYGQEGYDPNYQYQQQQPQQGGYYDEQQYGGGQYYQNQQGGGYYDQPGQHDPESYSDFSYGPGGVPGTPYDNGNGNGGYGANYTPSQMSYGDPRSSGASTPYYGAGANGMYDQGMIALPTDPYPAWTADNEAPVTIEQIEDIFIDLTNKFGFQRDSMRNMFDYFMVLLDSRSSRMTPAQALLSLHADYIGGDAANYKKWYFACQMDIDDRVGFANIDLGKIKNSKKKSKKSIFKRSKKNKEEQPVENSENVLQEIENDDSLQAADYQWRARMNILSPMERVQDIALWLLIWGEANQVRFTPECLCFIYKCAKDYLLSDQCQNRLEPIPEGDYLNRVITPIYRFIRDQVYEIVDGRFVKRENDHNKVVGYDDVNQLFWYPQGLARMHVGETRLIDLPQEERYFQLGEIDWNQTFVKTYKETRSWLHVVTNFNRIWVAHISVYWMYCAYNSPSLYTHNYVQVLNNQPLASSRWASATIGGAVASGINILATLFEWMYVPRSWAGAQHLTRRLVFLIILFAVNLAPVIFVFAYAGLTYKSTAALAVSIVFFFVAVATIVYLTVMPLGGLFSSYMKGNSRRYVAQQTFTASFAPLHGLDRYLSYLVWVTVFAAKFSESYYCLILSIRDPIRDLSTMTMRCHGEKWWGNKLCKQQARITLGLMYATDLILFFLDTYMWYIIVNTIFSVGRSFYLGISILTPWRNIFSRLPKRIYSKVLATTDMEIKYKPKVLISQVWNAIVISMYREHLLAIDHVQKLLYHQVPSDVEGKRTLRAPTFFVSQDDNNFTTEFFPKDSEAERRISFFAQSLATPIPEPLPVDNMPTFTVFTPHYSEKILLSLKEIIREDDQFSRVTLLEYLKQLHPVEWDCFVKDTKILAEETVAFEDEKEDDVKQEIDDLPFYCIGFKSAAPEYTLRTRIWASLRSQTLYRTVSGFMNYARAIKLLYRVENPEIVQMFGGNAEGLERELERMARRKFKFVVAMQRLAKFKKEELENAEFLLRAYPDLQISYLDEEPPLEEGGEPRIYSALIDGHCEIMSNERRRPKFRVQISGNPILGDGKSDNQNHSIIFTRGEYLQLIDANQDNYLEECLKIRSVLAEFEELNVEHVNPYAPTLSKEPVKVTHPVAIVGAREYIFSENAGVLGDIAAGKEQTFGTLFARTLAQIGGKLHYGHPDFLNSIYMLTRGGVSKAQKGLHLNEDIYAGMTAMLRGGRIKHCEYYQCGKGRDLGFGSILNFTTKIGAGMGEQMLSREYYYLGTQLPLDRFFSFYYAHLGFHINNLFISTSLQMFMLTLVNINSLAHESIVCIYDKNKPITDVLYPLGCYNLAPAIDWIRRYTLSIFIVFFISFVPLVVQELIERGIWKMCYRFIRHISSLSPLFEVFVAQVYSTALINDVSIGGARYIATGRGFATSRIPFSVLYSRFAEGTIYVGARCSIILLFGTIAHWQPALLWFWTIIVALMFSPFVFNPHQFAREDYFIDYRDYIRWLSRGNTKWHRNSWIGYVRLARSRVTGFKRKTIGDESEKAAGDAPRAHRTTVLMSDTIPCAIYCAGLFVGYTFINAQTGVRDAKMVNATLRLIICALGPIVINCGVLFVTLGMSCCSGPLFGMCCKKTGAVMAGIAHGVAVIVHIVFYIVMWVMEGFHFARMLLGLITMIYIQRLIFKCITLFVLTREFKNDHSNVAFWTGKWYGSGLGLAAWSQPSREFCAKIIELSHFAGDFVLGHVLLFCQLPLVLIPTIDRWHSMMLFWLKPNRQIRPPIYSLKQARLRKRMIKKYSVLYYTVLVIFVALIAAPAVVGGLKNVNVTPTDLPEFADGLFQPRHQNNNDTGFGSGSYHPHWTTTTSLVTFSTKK
In short: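 Glucan synthase enzyme complex isolated from posttreatment strain Ck-100. Caspofungin titrated against the enzyme. Inhibition curve fitted with a two-site competition algorithm to give IC50 in ng/ml.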

[5] = molecular target: 1,3-beta-D-glucan synthase subunit (Pichia kudriavzevii, UniProt Q4U2W2); assay: Inhibition of FKS1 from Candida krusei 98 isolate
Chain of 1,3-beta-D-glucan synthase subunit (Pichia kudriavzevii, UniProt Q4U2W2) (Q4U2W2 whole entry): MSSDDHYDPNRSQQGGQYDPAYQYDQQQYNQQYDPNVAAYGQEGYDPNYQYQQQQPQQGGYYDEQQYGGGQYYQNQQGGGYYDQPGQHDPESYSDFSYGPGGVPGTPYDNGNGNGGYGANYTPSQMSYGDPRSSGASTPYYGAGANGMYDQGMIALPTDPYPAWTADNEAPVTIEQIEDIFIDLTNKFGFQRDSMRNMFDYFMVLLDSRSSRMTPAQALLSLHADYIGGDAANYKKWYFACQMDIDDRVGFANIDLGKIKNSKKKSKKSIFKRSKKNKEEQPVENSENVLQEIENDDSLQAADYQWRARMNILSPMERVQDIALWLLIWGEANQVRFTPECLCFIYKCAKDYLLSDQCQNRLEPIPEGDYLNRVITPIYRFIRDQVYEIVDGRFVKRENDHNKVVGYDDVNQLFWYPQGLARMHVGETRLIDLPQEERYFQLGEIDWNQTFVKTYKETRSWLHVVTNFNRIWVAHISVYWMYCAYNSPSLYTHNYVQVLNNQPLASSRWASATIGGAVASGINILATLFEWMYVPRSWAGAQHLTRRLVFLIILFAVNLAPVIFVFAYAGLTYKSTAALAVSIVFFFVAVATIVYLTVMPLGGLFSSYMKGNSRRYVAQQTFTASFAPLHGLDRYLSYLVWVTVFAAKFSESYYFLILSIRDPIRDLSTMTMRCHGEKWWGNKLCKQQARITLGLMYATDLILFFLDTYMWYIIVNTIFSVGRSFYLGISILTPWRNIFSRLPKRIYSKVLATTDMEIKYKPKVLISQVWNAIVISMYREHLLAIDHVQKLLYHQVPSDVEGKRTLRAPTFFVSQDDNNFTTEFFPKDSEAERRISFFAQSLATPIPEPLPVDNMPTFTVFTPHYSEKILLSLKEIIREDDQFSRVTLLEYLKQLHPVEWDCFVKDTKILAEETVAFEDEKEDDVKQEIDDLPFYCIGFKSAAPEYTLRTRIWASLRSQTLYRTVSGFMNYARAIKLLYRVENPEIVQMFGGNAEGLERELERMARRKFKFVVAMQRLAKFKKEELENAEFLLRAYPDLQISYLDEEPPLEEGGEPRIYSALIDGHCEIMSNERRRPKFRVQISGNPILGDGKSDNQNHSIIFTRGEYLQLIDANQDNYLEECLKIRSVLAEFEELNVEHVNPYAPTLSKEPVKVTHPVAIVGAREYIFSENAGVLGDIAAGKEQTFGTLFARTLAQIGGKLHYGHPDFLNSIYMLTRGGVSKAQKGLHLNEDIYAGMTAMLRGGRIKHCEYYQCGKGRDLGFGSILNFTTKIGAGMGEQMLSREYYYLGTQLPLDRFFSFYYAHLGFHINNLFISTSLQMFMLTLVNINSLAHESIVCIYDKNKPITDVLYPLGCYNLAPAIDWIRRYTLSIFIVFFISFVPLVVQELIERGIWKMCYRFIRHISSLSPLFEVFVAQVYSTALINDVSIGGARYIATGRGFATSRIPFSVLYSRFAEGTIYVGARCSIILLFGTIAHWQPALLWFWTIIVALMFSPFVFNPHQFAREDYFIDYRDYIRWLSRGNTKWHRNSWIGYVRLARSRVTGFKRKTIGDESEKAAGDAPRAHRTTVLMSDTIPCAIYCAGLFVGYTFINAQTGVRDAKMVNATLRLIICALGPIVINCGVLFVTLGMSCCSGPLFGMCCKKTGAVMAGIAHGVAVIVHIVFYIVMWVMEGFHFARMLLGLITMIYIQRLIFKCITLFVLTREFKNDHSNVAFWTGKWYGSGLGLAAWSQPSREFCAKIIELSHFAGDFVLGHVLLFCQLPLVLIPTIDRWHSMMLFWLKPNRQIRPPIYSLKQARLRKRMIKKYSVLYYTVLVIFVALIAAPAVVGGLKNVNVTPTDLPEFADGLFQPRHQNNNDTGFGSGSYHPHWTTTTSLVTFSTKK
In short: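 Glucan synthase enzyme complex isolated from the pretreatment clinical strain Ck-98 and titrated with the echinocandin. Inhibition curves were fitted with a sigmoidal variable-slope dose-response model to give IC50 in ng/ml.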

Structure (SMILES)	Ratio (Pichia kudriavzevii [1])	MIC (Pichia kudriavzevii [2])	MIC (Pichia kudriavzevii [3])	IC50 [4]	IC50 [5]
CCCCCOc1ccc(-c2ccc(-c3ccc(C(=O)N[C@H]4C[C@@H](O)[C@@H](O)NC(=O)[C@@H]5[C@@H](O)[C@@H](C)CN5C(=O)[C@H]([C@@H](C)O)NC(=O)[C@H]([C@H](O)[C@@H](O)c5ccc(O)cc5)NC(=O)[C@@H]5C[C@@H](O)CN5C(=O)[C@H]([C@@H](C)O)NC4=O)cc3)cc2)cc1 [ANIDULAFUNGIN] ({pTerphenylCO(4''-OnC5H11)}-[Orn(4R-OH,5R-OH)]T[Hyp][hTyr(3S-OH,4S-OH)]T[Pro(3S-OH,4S-Me)]; lactam 1-C)	16	0.25 µg/mL (≈ 0.219 µM)	4 µg/mL (≈ 3.51 µM)		
CC[C@H](C)C[C@H](C)CCCCCCCCC(=O)N[C@H]1C[C@@H](O)[C@@H](NCCN)NC(=O)[C@@H]2[C@@H](O)CCN2C(=O)[C@H]([C@H](O)CCN)NC(=O)[C@H]([C@H](O)[C@@H](O)c2ccc(O)cc2)NC(=O)[C@@H]2C[C@@H](O)CN2C(=O)[C@H]([C@@H](C)O)NC1=O [CASPOFUNGIN]	32	0.25 µg/mL (≈ 0.229 µM)	8 µg/mL (≈ 7.32 µM)	3610 nM	6.22 nM
CCCCCOc1ccc(-c2cc(-c3ccc(C(=O)N[C@H]4C[C@@H](O)[C@@H](O)NC(=O)[C@@H]5[C@@H](O)[C@@H](C)CN5C(=O)[C@H]([C@H](O)CC(N)=O)NC(=O)[C@H]([C@H](O)[C@@H](O)c5ccc(O)c(OS(=O)(=O)O)c5)NC(=O)[C@@H]5C[C@@H](O)CN5C(=O)[C@H]([C@@H](C)O)NC4=O)cc3)no2)cc1 [MICAFUNGIN] (X1-[Orn(4R-OH,5R-OH)]T[Hyp][hTyr(3S-OH,4S-OH,3'-OSO3H)][Gln(3R-OH)][Pro(3S-OH,4S-Me)]; lactam 1-C)	16	0.25 µg/mL (≈ 0.197 µM)	4 µg/mL (≈ 3.15 µM)		
